Drawing on PubChem BioAssay, this text covers viability, differential viability (reversal) and inhibition for twelve compounds.

Assay [1] in a line: reduced viability of SK-BR-3 breast cancer cells – cell-based, 24 h, human, pilot screen (AID 572;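 active means viability at or below 10% of carrier control in both of two separate runs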;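 further: compound exposure lasted between 18 and 24 h rather than exactly 24 h; 100% = carrier-treated control wells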). To be noted: SK-BR-3 viability, CellTiter-Glo luminescence, at 10 µM, stronger effect = lower value.
The nature of assay [2]: HUVEC growth inhibition – cell-based, human, primary screen (AID 575;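 active means viability at or below 30% in both replicate assays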;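 further: 100% = median of untreated cell wells with 0.1% DMSO on each plate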). To be noted: HUVEC proliferation, CellTiter-Glo luminescence, 72 h; at 10 µM; stronger effect = lower value. The gist of the method: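 Assay system: Primary human umbilical vein endothelial cells | Quantity: 1250 cells per well | Medium: Supplemented EBM, 2% fetal bovine serum | Detection: CellTiter-Glo luminescence measuring cellular ATP | Read-out: % viability vs DMSO wells | Plate: Collagen-coated 384-well format | Times: 72 h exposure, 37 °C, 5% CO2, 30 min RT equilibration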
Background: In ATP-based viability assays light output follows the ATP content of the culture.

A short description of assay [3]: H69AR cell proliferation blockers – human, duplicate replicates, primary screen (AID 580;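 active means viability at or under a set limit in both replicates, limit being median viability minus 3 SD, cut at about 48% in these data, passing the limit was not always enough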;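 further: 100% = mean luminescence of untreated wells and 0% = no signal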). To be noted: H69AR lung tumor cells viability, ATP luminescence, 72 h; at 10 µM; stronger effect = lower value.
Assay [4] can be described thus: MRP1 drug-resistance reversers in H69AR cells – cell-based, doxorubicin co-treatment, pilot screen (AID 601;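 active means viability loss from added drug above about 55%, and viability with drug at most 40%, in both replicates, limit read from the data, passing the limit was not always enough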). To be noted: CellTiter-Glo, 72 h, at 10 µM; for differential viability (reversal): stronger effect = higher value.
Assay [5] is described as follows: yeast transport mutant growth inhibition pilot in 384-well plates, post-Golgi transport modulator project (AID 636; in the data active means inhibition above about 31%). To be noted: absorbance 615 nm, about 18 h, stronger effect = higher value.
The nature of assay [6]: growth suppression of yeast trafficking mutant, preliminary HTS, modulators of trafficking downstream of Golgi apparatus project, 1536-format plate, OD 615 nm (AID 637). To be noted: yeast transport mutant growth, absorbance 615 nm, 18 h; stronger effect = higher value.
The mark [7] stands for this setting: H69AR cells + 2 uM doxorubicin, measured here: viability with 2 uM doxorubicin, stronger effect = lower value.
The mark [8] stands for this setting: H69AR cells, compound alone cytotoxicity.

Activity calls are given as the source filed them. Unless noted, no stated cut-off is given here; in the data, active means inhibition above about 30%; inactive means the rest.

A word on the viability: it is a read-out of living cells in per cent, often relative to untreated cells. What is called inhibition is the drop in the measured response relative to a control, in per cent. For `C=COCCNC(=O)Nc1ccc(Cl)c(Cl)c1`, the viability in assay [1] is 91% (inactive); in assay [2], 101% (inactive); in assay [3], 91.1% (inactive); in assay [4] (setting [7]), 94.1%; in assay [4] (setting [8]), 91.1%. In addition, the differential viability (reversal) in assay [4] (H69AR cells + 2 uM doxorubicin) is -3.01% (inactive). Further, the inhibition in assay [5] is 2.16% (inactive); in assay [6], -1.09% (inactive).

Take `CCOC(=O)C1CCCN(C(=O)c2cc3c(-c4cccc(OC)c4)nn(C)c3s2)C1` (stereo unspecified): the viability in assay [1] is 115% (inactive); in assay [2], 56.1% (inactive); in assay [3], 13.2% (active); in assay [4] (setting [7]), 82.2%; in assay [4] (setting [8]), 13.2%. The differential viability (reversal) in assay [4] (H69AR cells + 2 uM doxorubicin) is -69% (inactive). Besides, the inhibition in assay [5] is -8.13% (inactive); in assay [6] it was 1.64% (inactive).

`O=C(Nc1ccc(Br)c2cccnc12)c1ccc(Cn2cc(Cl)cn2)o1`: the viability in assay [1] was 156% (inactive); in assay [2] it was 43% (inactive); in assay [3] it was 87.4% (inactive); in assay [4] (setting [7]), 78.2%; in assay [4] (setting [8]) it was 87.4%. The differential viability (reversal) in assay [4] (H69AR cells + 2 uM doxorubicin) was 9.23% (inactive). Moreover, the inhibition in assay [5] is -1.56% (inactive); in assay [6], -3.44% (inactive).

Turning to `Cc1c(C)n(C(=O)CN2CCN(c3ccccn3)CC2)c2ccccc12`, the viability is 102% (inactive) in assay [1]; 81.2% (inactive) in assay [2]; 81.7% (inactive) in assay [3]; 82.5% in assay [4] (setting [7]); 81.7% in assay [4] (setting [8]). In addition, the differential viability (reversal) in assay [4] (H69AR cells + 2 uM doxorubicin) was -0.845% (inactive). Moreover, the figures for the inhibition in assay [5] and in assay [6] were -5.2% (inactive) and -2.73% (inactive), respectively.

Turning to `CCCCOc1ccc(C(=O)CCN2CCCCC2)cc1`, the viability in assay [1] is 121% (inactive); in assay [2] it was 46% (inactive); in assay [3], 66.1% (inactive); in assay [4] (setting [7]), 41.4%; in assay [4] (setting [8]) it was 66.1%. In addition, the differential viability (reversal) in assay [4] (H69AR cells + 2 uM doxorubicin) was 24.7% (inactive). Also, the inhibition in assay [5] is -2.21% (inactive); in assay [6], 6.17% (inactive).

Take `CCCCNC(=O)CSc1nc2ccc(N3CCOCC3)cc2c(=O)n1CCc1ccccc1`: the viability in assay [1] was 95.5% (inactive); in assay [2], 70.1% (inactive); in assay [3] it was 69.3% (inactive); in assay [4] (setting [7]), 51.3%; in assay [4] (setting [8]) it was 69.3%. Besides, the differential viability (reversal) in assay [4] (H69AR cells + 2 uM doxorubicin) was 18.1% (inactive). Besides, the inhibition is -7.16% (inactive) in assay [5] and 4.13% (inactive) in assay [6].

On to `COc1ccc(S(=O)(=O)Nc2ccc(Cl)cn2)c(C)c1C`, for which the viability in assay [1] is 100% (inactive); in assay [2] it was 107% (inactive); in assay [3], 88.5% (inactive); in assay [4] (setting [7]), 87.8%; in assay [4] (setting [8]), 88.5%. Further, the differential viability (reversal) in assay [4] (H69AR cells + 2 uM doxorubicin) was 0.69% (inactive). Besides, the inhibition is -0.93% (inactive) in assay [5] and 0% (inactive) in assay [6].

In the case of `COc1ccccc1-n1c(SCC(=O)NC(C)(C)C)nnc1-c1ccco1`, the viability in assay [1] is 82% (inactive); in assay [2] it was 104% (inactive); in assay [3], 96.1% (inactive); in assay [4] (setting [7]), 111%; in assay [4] (setting [8]), 96.1%. Besides, the differential viability (reversal) in assay [4] (H69AR cells + 2 uM doxorubicin) was -15.2% (inactive). Besides, the figures for the inhibition in assay [5] and in assay [6] were -4.79% (inactive) and -3.45% (inactive), respectively.

With `CCOC(=O)c1c(C)[nH]c(C(=O)Cn2c(=O)c3c(ncn3CC)n(Cc3ccccc3)c2=O)c1C`, the viability was 89% (inactive) in assay [1]; 98% (inactive) in assay [2]; 85.2% (inactive) in assay [3]; 90.1% in assay [4] (setting [7]); 85.2% in assay [4] (setting [8]). Moreover, in assay [4] (H69AR cells + 2 uM doxorubicin), the differential viability (reversal) is -4.88% (inactive). Further, the figures for the inhibition in assay [5] and in assay [6] were -6.35% (inactive) and -2.73% (inactive), respectively.

For the compound `COc1ccc(OC)c(N(CC(=O)Nc2cccnc2)S(=O)(=O)c2ccc(OC)c(OC)c2)c1`, the viability in assay [1] was 112% (inactive); in assay [2], 91% (inactive); in assay [3], 83.7% (inactive); in assay [4] (setting [7]), 85.7%; in assay [4] (setting [8]), 83.7%. In assay [4] (H69AR cells + 2 uM doxorubicin), the differential viability (reversal) was -2.03% (inactive). Moreover, the inhibition in assay [5] was -6.58% (inactive); in assay [6], 0.91% (inactive).

On to `Cc1ccc2[nH]c(=O)c(-c3noc(-c4ccncc4)n3)cc2c1`, for which the viability was 104% (inactive) in assay [1]; 113% (inactive) in assay [2]; 98.7% (inactive) in assay [3]; 94% in assay [4] (setting [7]); 98.7% in assay [4] (setting [8]). Also, in assay [4] (H69AR cells + 2 uM doxorubicin), the differential viability (reversal) is 4.67% (inactive). For the same compound, the inhibition is -8.11% (inactive) in assay [5] and 6.18% (inactive) in assay [6].

Regarding `Cc1cc(=O)c2n(Cc3ccccc3Cl)nc[n+]2[nH]1`, the viability in assay [1] was 115% (inactive); in assay [2], 100% (inactive); in assay [3], 97.1% (inactive); in assay [4] (setting [7]), 88.3%; in assay [4] (setting [8]) it was 97.1%. Moreover, the differential viability (reversal) in assay [4] (H69AR cells + 2 uM doxorubicin) is 8.77% (inactive). Also, the figures for the inhibition in assay [5] and in assay [6] were -4.4% (inactive) and 0% (inactive), respectively.
